Key:
[1] = biological target: Serine/threonine-protein kinase Nek2 (Homo sapiens) (UniProt P51955); test: Binding affinity to wild-type human partial length NEK2 (M1 to K309 residues) expressed in bacterial expression system assessed as residual binding level at 1 uM by Kinomescan method relative to control
[2] = biological target: Serine/threonine-protein kinase MAK (Homo sapiens) (UniProt P20794); test: Binding affinity to wild-type human partial length MAK (M1 to P314 residues) expressed in bacterial expression system assessed as residual binding level at 1 uM by Kinomescan method relative to control
Method in brief: (§1)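 Active-site-directed competition binding panel of 468 kinases (KinomeScan), compound at 1 μM. The read-out is kinase remaining bound, given as a percentage of the DMSO control. […]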

[3] = biological target: Serine/threonine-protein kinase Nek7 (Homo sapiens) (UniProt Q8TDX7); test: Binding affinity to wild-type human full length NEK7 (M1 to S302 residues) expressed in bacterial expression system assessed as residual binding level at 1 uM by Kinomescan method relative to control
Sequence of Serine/threonine-protein kinase Nek7 (Homo sapiens) (Q8TDX7 whole entry, looked up, the tested form may be a part): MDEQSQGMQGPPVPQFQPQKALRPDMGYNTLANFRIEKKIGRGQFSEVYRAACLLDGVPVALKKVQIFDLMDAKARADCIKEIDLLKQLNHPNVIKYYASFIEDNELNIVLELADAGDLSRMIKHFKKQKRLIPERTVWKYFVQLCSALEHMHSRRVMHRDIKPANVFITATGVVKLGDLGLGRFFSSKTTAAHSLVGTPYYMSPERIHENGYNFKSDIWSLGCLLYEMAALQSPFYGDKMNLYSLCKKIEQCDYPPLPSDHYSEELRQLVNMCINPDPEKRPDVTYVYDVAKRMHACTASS
Method in brief: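 Active-site-directed competition binding panel (KinomeScan) covering 468 kinases. Test agent was screened at 1 μM. The read-out is the remaining kinase signal expressed relative to a DMSO control. Scores above 35%, taken as weak binding, were not reported.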

[4] = biological target: Ribosomal protein S6 kinase alpha-5 (Homo sapiens) (UniProt O75582); test: Binding affinity to wild-type human partial length C-terminal RPS6KA5 kinase domain 2 (V390 to T718 residues) expressed in bacterial expression system assessed as residual binding level at 1 uM by Kinomescan method relative to control
[5] = biological target: Casein kinase I isoform gamma-3 (Homo sapiens) (UniProt Q9Y6M4); test: Binding affinity to wild-type human full length CSNK1G3 (M1 to K447 residues) expressed in bacterial expression system assessed as residual binding level at 1 uM by Kinomescan method relative to control
Sequence of Casein kinase I isoform gamma-3 (Homo sapiens) (Q9Y6M4 whole entry, looked up, the tested form may be a part, canonical isoform): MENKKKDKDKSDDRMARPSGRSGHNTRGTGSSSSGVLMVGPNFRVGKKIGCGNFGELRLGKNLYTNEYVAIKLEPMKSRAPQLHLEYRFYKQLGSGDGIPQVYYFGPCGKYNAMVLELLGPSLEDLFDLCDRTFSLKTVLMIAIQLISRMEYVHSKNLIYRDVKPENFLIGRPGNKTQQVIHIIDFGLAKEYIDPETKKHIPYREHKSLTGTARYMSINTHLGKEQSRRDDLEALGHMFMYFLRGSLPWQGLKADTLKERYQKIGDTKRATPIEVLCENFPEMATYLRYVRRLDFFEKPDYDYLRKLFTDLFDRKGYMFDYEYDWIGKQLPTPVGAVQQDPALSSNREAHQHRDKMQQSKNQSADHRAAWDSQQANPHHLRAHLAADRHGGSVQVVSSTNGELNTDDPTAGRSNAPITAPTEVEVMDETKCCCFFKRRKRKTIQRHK
Method in brief: (§2)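 Active-site-directed KinomeScan competition binding panel covering 468 kinases, compound tested at 1 μM. Each readout is the kinase signal remaining with compound, expressed as a percentage of the DMSO control. […]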

[6] = biological target: Interferon-induced, double-stranded RNA-activated protein kinase (Homo sapiens) (UniProt P19525); test: Binding affinity to wild-type human partial length PRKR (F247 to C551 residues) expressed in bacterial expression system assessed as residual binding level at 1 uM by Kinomescan method relative to control
[7] = biological target: Testis-specific serine/threonine-protein kinase 3 (Homo sapiens) (UniProt Q96PN8); test: Binding affinity to wild-type human full length TSSK3 (M1 to T268 residues) expressed in mammalian expression system assessed as residual binding level at 1 uM by Kinomescan method relative to control
Sequence of Testis-specific serine/threonine-protein kinase 3 (Homo sapiens) (Q96PN8 whole entry, the tested form may be a part): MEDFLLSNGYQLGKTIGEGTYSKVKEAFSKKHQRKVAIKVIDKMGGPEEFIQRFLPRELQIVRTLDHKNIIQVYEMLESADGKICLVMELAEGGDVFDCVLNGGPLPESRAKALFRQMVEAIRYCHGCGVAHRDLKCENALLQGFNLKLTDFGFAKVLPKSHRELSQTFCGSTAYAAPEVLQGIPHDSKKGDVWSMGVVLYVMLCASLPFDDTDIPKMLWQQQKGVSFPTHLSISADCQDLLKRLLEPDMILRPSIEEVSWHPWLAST
Method in brief: (§3)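 KinomeScan, an active site-directed competition binding panel of 468 kinases. The test compound was at 1 μM. The readout is remaining kinase binding as a percentage of the DMSO control. Scores above 35% were treated as weak binding and not listed.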

[8] = biological target: Serine/threonine-protein kinase 25 (Homo sapiens) (UniProt O00506); test: Binding affinity to wild-type human partial length YSK1 (V14 to H295 residues) expressed in bacterial expression system assessed as residual binding level at 1 uM by Kinomescan method relative to control
[9] = biological target: Inhibitor of nuclear factor kappa-B kinase subunit beta (Homo sapiens) (UniProt O14920); test: Binding affinity to wild-type human full length IKK-beta (M1 to S756 residues) expressed in mammalian expression system assessed as residual binding level at 1 uM by Kinomescan method relative to control; method in brief: as §2
Sequence of Inhibitor of nuclear factor kappa-B kinase subunit beta (Homo sapiens) (O14920 whole entry, the tested form may be a part): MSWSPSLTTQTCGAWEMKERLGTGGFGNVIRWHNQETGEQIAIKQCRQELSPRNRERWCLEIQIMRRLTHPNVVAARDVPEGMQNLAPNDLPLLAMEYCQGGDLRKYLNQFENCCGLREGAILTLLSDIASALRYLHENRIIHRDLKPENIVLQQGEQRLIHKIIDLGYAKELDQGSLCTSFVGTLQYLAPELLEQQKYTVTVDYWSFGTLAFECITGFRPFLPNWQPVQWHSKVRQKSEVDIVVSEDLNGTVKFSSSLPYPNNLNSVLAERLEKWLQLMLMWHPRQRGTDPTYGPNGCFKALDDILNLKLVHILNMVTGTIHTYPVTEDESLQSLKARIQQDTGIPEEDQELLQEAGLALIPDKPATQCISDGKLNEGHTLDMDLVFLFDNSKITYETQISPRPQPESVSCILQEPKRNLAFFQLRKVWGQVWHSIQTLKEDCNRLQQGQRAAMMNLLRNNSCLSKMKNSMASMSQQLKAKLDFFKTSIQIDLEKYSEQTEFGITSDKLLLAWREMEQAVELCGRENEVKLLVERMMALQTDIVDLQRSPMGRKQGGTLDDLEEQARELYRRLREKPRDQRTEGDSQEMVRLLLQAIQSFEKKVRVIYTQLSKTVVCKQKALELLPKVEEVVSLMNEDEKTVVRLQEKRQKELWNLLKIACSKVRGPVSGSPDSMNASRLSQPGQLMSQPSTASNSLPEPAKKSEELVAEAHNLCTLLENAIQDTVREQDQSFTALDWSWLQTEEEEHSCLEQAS

[10] = tested on: Tyrosine-protein kinase ABL1 (Homo sapiens), P00519 [F317I]; test: Binding affinity to human phosphorylated ABL1 F317I mutant (S229 to K512 residues) expressed in mammalian expression system assessed as residual binding level at 1 uM by Kinomescan method relative to control
Sequence of Tyrosine-protein kinase ABL1 (Homo sapiens), P00519 [F317I] (P00519 whole entry F317I, the tested form may be a part): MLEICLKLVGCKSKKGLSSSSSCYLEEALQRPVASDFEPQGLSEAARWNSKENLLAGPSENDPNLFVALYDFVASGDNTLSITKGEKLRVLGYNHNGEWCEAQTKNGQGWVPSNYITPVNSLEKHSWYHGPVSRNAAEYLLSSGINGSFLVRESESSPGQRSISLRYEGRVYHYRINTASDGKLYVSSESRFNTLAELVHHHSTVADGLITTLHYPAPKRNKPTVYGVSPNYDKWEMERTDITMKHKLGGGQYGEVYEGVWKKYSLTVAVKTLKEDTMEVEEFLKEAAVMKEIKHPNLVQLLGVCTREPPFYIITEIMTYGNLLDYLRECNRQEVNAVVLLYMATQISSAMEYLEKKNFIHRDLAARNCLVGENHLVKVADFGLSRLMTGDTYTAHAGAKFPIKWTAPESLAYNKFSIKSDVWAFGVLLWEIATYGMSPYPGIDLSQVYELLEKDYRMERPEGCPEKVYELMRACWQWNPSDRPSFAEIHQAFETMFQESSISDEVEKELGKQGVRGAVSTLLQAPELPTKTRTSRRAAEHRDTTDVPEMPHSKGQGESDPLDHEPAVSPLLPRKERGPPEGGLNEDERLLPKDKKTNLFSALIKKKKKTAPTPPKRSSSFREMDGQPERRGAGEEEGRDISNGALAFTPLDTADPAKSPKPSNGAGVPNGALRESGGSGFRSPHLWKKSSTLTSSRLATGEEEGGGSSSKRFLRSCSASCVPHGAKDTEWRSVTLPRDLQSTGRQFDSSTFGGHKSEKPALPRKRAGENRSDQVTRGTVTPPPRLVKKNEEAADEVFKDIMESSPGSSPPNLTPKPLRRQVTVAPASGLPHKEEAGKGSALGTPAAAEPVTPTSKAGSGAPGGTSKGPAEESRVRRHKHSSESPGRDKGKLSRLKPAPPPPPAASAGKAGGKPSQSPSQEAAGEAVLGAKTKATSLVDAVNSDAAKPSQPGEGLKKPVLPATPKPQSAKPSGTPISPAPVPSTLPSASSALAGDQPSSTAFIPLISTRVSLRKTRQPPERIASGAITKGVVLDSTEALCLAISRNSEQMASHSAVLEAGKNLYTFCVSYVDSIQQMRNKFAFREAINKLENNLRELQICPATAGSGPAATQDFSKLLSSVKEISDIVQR
Method in brief: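 KinomeScan active site-directed competition binding panel (468 kinases), compound tested at 1 μM. Result expressed as remaining kinase signal versus DMSO control (percent of control).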

[11] = biological target: NUAK family SNF1-like kinase 1 (Homo sapiens) (UniProt O60285); test: Binding affinity to wild-type human partial length ARK5 (E25 to I332 residues) expressed in bacterial expression system assessed as residual binding level at 1 uM by Kinomescan method relative to control
[12] = biological target: Cyclin-dependent kinase 4/cyclin D1 (Homo sapiens) (UniProt P11802+P24385); test: Binding affinity to wild-type human full length CDK4/cyclinD1 (M1 to E303 residues) expressed in mammalian expression system assessed as residual binding level at 1 uM by Kinomescan method relative to control; method in brief: as §2
[13] = biological target: Mitogen-activated protein kinase 12 (Homo sapiens) (UniProt P53778); test: Binding affinity to wild-type human full length p38-gamma (M1 to L367 residues) expressed in mammalian expression system assessed as residual binding level at 1 uM by Kinomescan method relative to control; method in brief: as §3
[14] = biological target: Serine/threonine-protein kinase WNK4 (Homo sapiens) (UniProt Q96J92); test: Binding affinity to wild-type human partial length WNK4 (A31 to D461 residues) expressed in mammalian expression system assessed as residual binding level at 1 uM by Kinomescan method relative to control
Method in brief: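 Active site-directed competition binding panel (KinomeScan, 468 kinases). Test compound at 1 μM. Read-out is kinase binding remaining versus DMSO control, expressed as percent of control. Scores above 35% are treated as weak binding.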

[15] = biological target: Platelet-derived growth factor receptor alpha (Homo sapiens) (UniProt P16234); test: Binding affinity to wild-type human partial length PDGFRA (V575 to D1002 residues) expressed in mammalian expression system assessed as residual binding level at 1 uM by Kinomescan method relative to control; method in brief: as §1
[16] = biological target: Dual specificity tyrosine-phosphorylation-regulated kinase 1B (Homo sapiens) (UniProt Q9Y463); test: Binding affinity to wild-type human full length DYRK1B (M1 to S629 residues) expressed in bacterial expression system assessed as residual binding level at 1 uM by Kinomescan method relative to control; method in brief: as §2
Sequence of Dual specificity tyrosine-phosphorylation-regulated kinase 1B (Homo sapiens) (Q9Y463 whole entry, looked up, the tested form may be a part): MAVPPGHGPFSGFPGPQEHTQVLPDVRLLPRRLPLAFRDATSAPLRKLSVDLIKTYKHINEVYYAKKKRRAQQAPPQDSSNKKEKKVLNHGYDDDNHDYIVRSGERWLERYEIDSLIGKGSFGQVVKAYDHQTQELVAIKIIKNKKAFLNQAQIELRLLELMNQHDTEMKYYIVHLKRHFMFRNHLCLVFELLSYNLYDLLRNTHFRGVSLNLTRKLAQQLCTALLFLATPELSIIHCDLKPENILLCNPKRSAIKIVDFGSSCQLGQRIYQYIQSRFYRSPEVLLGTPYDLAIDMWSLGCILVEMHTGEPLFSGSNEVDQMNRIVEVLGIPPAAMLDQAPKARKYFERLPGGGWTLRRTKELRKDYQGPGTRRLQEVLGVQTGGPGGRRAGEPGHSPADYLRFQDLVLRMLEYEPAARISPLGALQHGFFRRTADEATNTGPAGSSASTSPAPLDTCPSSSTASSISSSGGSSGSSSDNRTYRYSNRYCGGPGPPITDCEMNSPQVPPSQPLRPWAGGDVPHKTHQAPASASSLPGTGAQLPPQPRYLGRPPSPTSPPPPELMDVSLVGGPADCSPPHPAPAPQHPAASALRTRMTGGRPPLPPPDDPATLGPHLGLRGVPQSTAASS

[17] = biological target: Serine/threonine-protein kinase PAK 3 (Homo sapiens) (UniProt O75914); test: Binding affinity to wild-type human full length PAK3 (M1 to R544 residues) expressed in bacterial expression system assessed as residual binding level at 1 uM by Kinomescan method relative to control; method in brief: as §3
Sequence of Serine/threonine-protein kinase PAK 3 (Homo sapiens) (O75914 whole entry, looked up, the tested form may be a part): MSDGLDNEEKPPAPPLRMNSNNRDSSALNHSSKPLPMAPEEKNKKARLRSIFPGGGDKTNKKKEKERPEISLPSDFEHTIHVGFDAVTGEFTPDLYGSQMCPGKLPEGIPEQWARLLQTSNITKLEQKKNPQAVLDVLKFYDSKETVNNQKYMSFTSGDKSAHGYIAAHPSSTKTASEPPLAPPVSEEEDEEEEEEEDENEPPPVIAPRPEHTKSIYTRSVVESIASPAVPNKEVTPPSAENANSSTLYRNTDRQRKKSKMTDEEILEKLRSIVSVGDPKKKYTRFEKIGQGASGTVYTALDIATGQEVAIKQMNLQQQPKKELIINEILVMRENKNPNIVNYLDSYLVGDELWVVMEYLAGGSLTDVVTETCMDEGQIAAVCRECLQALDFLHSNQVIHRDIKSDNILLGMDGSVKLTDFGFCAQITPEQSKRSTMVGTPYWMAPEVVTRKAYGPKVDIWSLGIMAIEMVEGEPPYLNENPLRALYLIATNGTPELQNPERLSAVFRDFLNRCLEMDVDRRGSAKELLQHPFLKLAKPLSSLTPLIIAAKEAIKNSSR

[18] = biological target: Atypical kinase COQ8A, mitochondrial (Homo sapiens) (UniProt Q8NI60); test: Binding affinity to wild-type human full length ADCK3 (M280 to Q647 residues) expressed in bacterial expression system assessed as residual binding level at 1 uM by Kinomescan method relative to control; method in brief: as §2
Sequence of Atypical kinase COQ8A, mitochondrial (Homo sapiens) (Q8NI60 163-647 limits assumed): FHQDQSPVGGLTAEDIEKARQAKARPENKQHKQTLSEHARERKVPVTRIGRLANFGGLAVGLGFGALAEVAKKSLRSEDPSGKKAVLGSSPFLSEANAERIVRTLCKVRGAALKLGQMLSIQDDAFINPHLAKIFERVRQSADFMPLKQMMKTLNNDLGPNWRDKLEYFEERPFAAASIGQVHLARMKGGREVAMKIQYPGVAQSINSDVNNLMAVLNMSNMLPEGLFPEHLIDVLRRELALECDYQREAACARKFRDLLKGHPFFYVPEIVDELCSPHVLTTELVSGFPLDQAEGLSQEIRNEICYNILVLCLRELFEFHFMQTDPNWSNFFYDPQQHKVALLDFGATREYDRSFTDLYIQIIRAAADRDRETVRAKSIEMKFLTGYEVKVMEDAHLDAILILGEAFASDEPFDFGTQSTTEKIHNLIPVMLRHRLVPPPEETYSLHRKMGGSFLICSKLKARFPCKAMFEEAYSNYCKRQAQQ

[19] = biological target: Calcium/calmodulin-dependent protein kinase type II subunit alpha (Homo sapiens) (UniProt Q9UQM7); test: Binding affinity to wild-type human partial length CAMK2A (M1 to K328 residues) expressed in bacterial expression system assessed as residual binding level at 1 uM by Kinomescan method relative to control
[20] = biological target: Dual specificity mitogen-activated protein kinase kinase 2 (Homo sapiens) (UniProt P36507); test: Binding affinity to wild-type human full length MEK2 (M1 to V400 residues) expressed in mammalian expression system assessed as residual binding level at 1 uM by Kinomescan method relative to control; method in brief: as §3
Sequence of Dual specificity mitogen-activated protein kinase kinase 2 (Homo sapiens) (P36507 whole entry, the tested form may be a part): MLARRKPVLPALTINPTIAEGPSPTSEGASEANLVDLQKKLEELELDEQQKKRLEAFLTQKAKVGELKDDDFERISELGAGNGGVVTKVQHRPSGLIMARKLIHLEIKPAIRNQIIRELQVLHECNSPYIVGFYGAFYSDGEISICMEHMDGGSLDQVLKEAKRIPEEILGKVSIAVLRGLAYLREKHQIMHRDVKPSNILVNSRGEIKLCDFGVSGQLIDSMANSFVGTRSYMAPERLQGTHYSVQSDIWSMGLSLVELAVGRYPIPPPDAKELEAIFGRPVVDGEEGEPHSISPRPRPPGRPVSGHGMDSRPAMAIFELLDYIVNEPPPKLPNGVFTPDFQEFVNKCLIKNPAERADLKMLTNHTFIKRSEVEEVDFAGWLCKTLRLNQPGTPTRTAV

## C=CC(=O)Nc1ccccc1Nc1nc(Nc2ccc(N3CCN(C)CC3)cc2)ncc1C(=O)Nc1c(C)cccc1Cl
[1]
  Activity: 100%
[2]
  Activity: 70%
[3]
  Activity: 100%
[4]
  Activity: 100%
[5]
  Activity: 100%
[6]
  Activity: 100%
[7]
  Activity: 90%
[8]
  Activity: 100%
[9]
  Activity: 100%
[10]
  Activity: 6.9%
[11]
  Activity: 100%
[12]
  Activity: 100%
[13]
  Activity: 97%
[14]
  Activity: 97%
[15]
  Activity: 90%
[16]
  Activity: 74%
[17]
  Activity: 76%
[18]
  Activity: 100%
[19]
  Activity: 100%
[20]
  Activity: 93%

Reference: ChEMBL document CHEMBL4354843, “Structure-Based Design of a Potent and Selective Covalent Inhibitor for SRC Kinase That Targets a P-Loop Cysteine” (J Med Chem, 2020)
